Tested on: MS2 coat protein
Assay: apparent Kd, MS2 coat protein; higher = weaker binding; RNA-MaP array; FMN 200 µM where present
In short: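 The apparent Kd comes from binding curves fitted cluster by cluster, filtered, and summarised as a median. Those curves followed SNAP-549-labelled MS2 coat protein from 0.7 or 1.5 nM, doubling to 3 µM, on Illumina sequencing-chip clusters where stalled E. coli RNA polymerase had transcribed the designs, without and then with constant ligand. The buffer was 100 mM Tris-HCl pH 7.5, 80 mM KCl, 4 mM MgCl2, BSA, DTT, yeast tRNA and Tween-20, and green signal was normalised to red-channel RNA signal and control-cluster median Fmax.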

[1] = designed as: OFF switch for flavin mononucleotide, no ligand
[2] = ligand present: flavin mononucleotide, designed as: OFF switch for flavin mononucleotide
[3] = designed as: ON switch for flavin mononucleotide, no ligand
[4] = ligand present: flavin mononucleotide, designed as: ON switch for flavin mononucleotide

“AGUCGGAGCAGAGGAUAUUACAUGAGGAUCACCCAUGUAUAAAAUGGAAGCUGGAAACAGCAAUGUAAGAAGGCUGCUCCGACA” was tested, and the “apparent Kd” value [1] was 64 nM and the “apparent Kd” value [2] was 296 nM.

“GCGAGCAUACAGAAGGGAUCGUCGUCGCGGCUGUCAGGAUAUGUAGCUUGGCCUAAACAUGAGGAUCACCCAUGUAUAAUGCUA” was tested, and the “apparent Kd” value [3] was 111 nM and the “apparent Kd” value [4] was 18.6 nM.

For “CCGGAAAUGCAGGAUAUCGUAUCGGAUACGAUACGAGAAGGGUAUACAUGAGGAUCACCCAUGUGUCCUCCCGG”, the “apparent Kd” value [1] was 38.3 nM and the “apparent Kd” value [2] was 109 nM.

For “CAGGUAGACUGAGGAUAUACAUACCAUCAGCUAGUCUAUCUAGCUGUCACAUGAGGAUCACCCAUGUAGAAGGCAGUCUGCCUG”, the “apparent Kd” value [1] was 30.5 nM and the “apparent Kd” value [2] was 122 nM.

“UUGAGGUGCAAGAAGGGUCACAUGAGGAUCACCCAUGUCAUGUGAAGUCUCGAGAUUUUAUAUGGAUAGGAUAUUGCACCGAAC” was tested, and the “apparent Kd” value [3] was 197 nM and the “apparent Kd” value [4] was 98.2 nM.

“UGUCGGAGCAGAGGAUAUUACAUGAGGAUCACCCAUGUAUGAACCAAUAGCUGGAAACAGCAAUGUAAGAAGGCUGCUCUGACA” was tested, and the “apparent Kd” value [1] was 11.5 nM and the “apparent Kd” value [2] was 150 nM.

“ACCGGCGCUUACAUGAGGAUCACCCAUGUGCGCACUCGGGCACAGGAUAUCCAUGGUAAGUAUCGGGAGAAGGGUGAGAAGAAU” was tested, and the “apparent Kd” value [3] was 163 nM and the “apparent Kd” value [4] was 309 nM.

“GCACAUGAUACAGGAUAUGUAUUGGAAUAUAUAAUGAAUUAGAUGAAAUUGACAGAAGGGUAGACAUGAGGAUCACCCAUGUGC” was tested, and the “apparent Kd” value [1] was 324 nM and the “apparent Kd” value [2] was 186 nM.

“CUGUGACGGUGCGCAAGUGGACGGAGAAGGGACACAUGAGGAUCACCCAUGUGGGCCUGCUAUUGUCAGGAUAUCCGUUCGUAC” was tested, and the “apparent Kd” value [1] was 6.26 nM and the “apparent Kd” value [2] was 6.62 nM.

In the case of “UUUCUGUGAGGAUAUCAGUAGUAAAUAAAUAAAAUUACUACUGAGAAGGCACAUGAGGAUCACCCAUGUUCCUU”, the “apparent Kd” value [1] is reported as 12.2 nM and the “apparent Kd” value [2] is reported as 29.7 nM.

With “AUAUGAAAGAUAGGAUAUACUGAGGUUGAAUGGGUAGAAGGAUCGAUAGUGAAGAAUACAUGAGGAUCACCCAUGUUGUGGAUU” the “apparent Kd” value [3] was 556 nM and the “apparent Kd” value [4] was 209 nM.

In the case of “GUAGCUAACGGAGGAUAUUCAUACCGGAAACGGACAUGAGGAUCACCCAUGUGGCGAAAGCCAUGGGAGAAGGCCGUUAGCUAC”, the “apparent Kd” value [3] is reported as 918 nM and the “apparent Kd” value [4] is reported as 147 nM.

With “AAAUCGCAAGGAUAUCGUCAGUCUGACAUGAGGAUCACCCAUGUUAUCUUGGUAUCAGAGCGAGAAGGUGCAAAGU” the “apparent Kd” value [1] was 13 nM and the “apparent Kd” value [2] was 13.9 nM.

With “GAUUCGCGUGAGAAGGACAUGAGGAUCACCCAUGUAGGAUAUCACGGUCCUUAGAGGAUUUCAAACCGUACUGGGUCAUAGUGU” the “apparent Kd” value [3] was 15.2 nM and the “apparent Kd” value [4] was 6.7 nM.

In the case of “CCAUGCGGAUGAGGAUAUUCAUUCAUGAGGAUAGAAGAAGGCGUACAUGAGGAUCACCCAUGUAUACACAUGAGGAUCCCUUAC”, the “apparent Kd” value [1] is reported as 385 nM and the “apparent Kd” value [2] is reported as 372 nM.

In the case of “CGAUAUGAUGCAGGAUAUCUAUCUUGAAUGAGGAGAGAAGGGCAAAGGGAGACAUAAGCCUUAUUACAUGAGGAUCACCCAUGU”, the “apparent Kd” value [1] is reported as 13.3 nM and the “apparent Kd” value [2] is reported as 11.3 nM.

With “CUAGCUAUCGGAGGAUAUUCAUACCGGAAACGGACAUGAGGAUCACCCAUGUGGCGAAAGCCAUGGGAGAAGGCCGAUAGCUAG” the “apparent Kd” value [3] was 1640 nM and the “apparent Kd” value [4] was 133 nM.

For “UUAUGAGCGAUAGGAUAUACUGAGAUUGAAUGGGUAGAAGGAUCAAUUGUGUGGAAGACAUGAGGAUCACCCAUGUUACGGGCC”, the “apparent Kd” value [3] was 104 nM and the “apparent Kd” value [4] was 337 nM.

For “CCACAGAUAGGAUAUACUGGGUGGGAUAAAUAUUUCCUGUGACAUGAGGAUCACCCAUGUAGAAGGAUCACAAG”, the “apparent Kd” value [1] was 38.2 nM and the “apparent Kd” value [2] was 42.4 nM.

With “CCUUUACAUGAGGAUCACCCAUGUCAGGAUAUCCUGUUGUGUUGUCUCGGGCGACACAUGAGCCAGGAGAAGGGACGAAGGGAA” the “apparent Kd” value [1] was 41.7 nM and the “apparent Kd” value [2] was 68.1 nM.

For “GAGAAGUCAGGAUAUGCUGCUCGUCACUUGCGUGAUGAGUAGCAGAAGGGACAUGAGGAUCACCCAUGUAAAGA”, the “apparent Kd” value [1] was 51.2 nM and the “apparent Kd” value [2] was 64.5 nM.

With “AAAAAGUGAGGAUAUGCUGCUCGUCACUUGCGUGAUGAGUAGCAGAAGGCACAUGAGGAUCACCCAUGUGGGAA” the “apparent Kd” value [1] was 82.6 nM and the “apparent Kd” value [2] was 170 nM.

In the case of “GUAGCAUACCGAGGAUAUUCACAUAAUAAAUAAACAUGAGGAUCACCCAUGUGGCGAAAGCCUAGGGAGAAGGCGGAAUGCUAC”, the “apparent Kd” value [3] is reported as 76 nM and the “apparent Kd” value [4] is reported as 18.7 nM.

For “GAGAAGUCAGGAUAUGCAUGGCGGGACUUGCGUCGUGGCGUGCAGAAGGGACAUGAGGAUCACCCAUGUAAAGG”, the “apparent Kd” value [1] was 143 nM and the “apparent Kd” value [2] was 265 nM.

In the case of “UUGGACGUCGUAGGAUAUGUAGGAUAUUCCUACAUGAGGAUCACCCAUGUUGACAUGGAAGAAGGACAGAAGAACGAUGUCCAU”, the “apparent Kd” value [3] is reported as 161 nM and the “apparent Kd” value [4] is reported as 4.92 nM.

In the case of “CAGGGUAGAGGAUAUACGUAGGUACAGAUCUGUGUGAUCCUACAUGAGGAUCACCCAUGUAGAAGGCUAGCCUG”, the “apparent Kd” value [1] is reported as 356 nM and the “apparent Kd” value [2] is reported as 39.4 nM.

In the case of “UACAUGAGGAUCACCCAUGUUUUGUCGUGUAUGGUAUUUAUCUAGGAUAUCAAUGUAUUUAUGUAUGAGAAGGAGAAUAUUAAU”, the “apparent Kd” value [1] is reported as 45.7 nM and the “apparent Kd” value [2] is reported as 37.3 nM.

With “AAGAGUAGAGGAUAUAUAUGAAAAGAGUCGAAAGACUCAAAACAUGAGGAUCACCCAUGUAGAAGGCUACUCAA” the “apparent Kd” value [1] was 17.8 nM and the “apparent Kd” value [2] was 21.1 nM.

In the case of “AUAUUUAUUUAGAAGGACAUGAGGAUCACCCAUGUCGCUGGGCGCGGGAAACCGUGCGCGGCCAUGUAGGAUAUAGGUAGAUAU”, the “apparent Kd” value [1] is reported as 14.4 nM and the “apparent Kd” value [2] is reported as 12.4 nM.

With “GUGUUGGUAGGAUAUCCACCGACAAACAUGAGGAUCACCCAUGUGACGCUCCCUUGUCUUGGAGAAGGGCCGGCAU” the “apparent Kd” value [1] was 50.4 nM and the “apparent Kd” value [2] was 49.1 nM.

In the case of “AUUUUUAAGGUAGGAUAUAGUAUAAUGGUUUAAUUAGAAGGAUCUCACAUGAGGAUCACCCAUGUAAUAGGAUUACCCAUGUAU”, the “apparent Kd” value [1] is reported as 38.8 nM and the “apparent Kd” value [2] is reported as 26.8 nM.

With “ACAUGAGGAUCACCCAUGUGUACAUAGGAUAUUGAGGAUUAGGGAUGUUGUUUUGGAUUUGCCCACAAGAAGGAUGAAAGUGUU” the “apparent Kd” value [3] was 9.68 nM and the “apparent Kd” value [4] was 8.68 nM.

In the case of “UGAUAGGACAGAGGAUAUACCGAUAGGAUCUACUAUCGAAUAAUCCUCACAUGAGGAUCACCCAUGUAGAAGGCUGUCCUAUCU”, the “apparent Kd” value [1] is reported as 19.7 nM and the “apparent Kd” value [2] is reported as 144 nM.

In the case of “AUUUUAAUAUAGGAUAUCGAAUUUAUUAAUUAUCGAGAAGGAUAAACAUGAGGAUCACCCAUGUGGUAUCAUGG”, the “apparent Kd” value [1] is reported as 210 nM and the “apparent Kd” value [2] is reported as 274 nM.

In the case of “AGAGCCGGCACUGAGGAUAUUCAUAUUAAAACAUGAGGAUCACCCAUGUAGGCCAGAAGGCCUUGGGAGAAGGCAGGUCGGCUCU”, the “apparent Kd” value [3] is reported as 407 nM and the “apparent Kd” value [4] is reported as 29.5 nM.

For “GCCGGGUAGGCAGGAUAUCCUCGCGCAAACACAUGAGGAUCACCCAUGUACACAAAACGUGAUAUGGAGAAGGGCCGACCCACG”, the “apparent Kd” value [3] was 24.2 nM and the “apparent Kd” value [4] was 5.66 nM.

For “AGUGCCUCGAGAGGAUAUAACAUGAGGAUCACCCAUGUAACAGAGGUGGAAACACCUCUGAAAUGUUAGAAGGCUCGAGGCACA”, the “apparent Kd” value [1] was 40.7 nM and the “apparent Kd” value [2] was 53.2 nM.

With “GGCGACCUAGGAUAUACAUGAGGAUCACCCAUGUUUAUCUAAUAGAUGAAGACGGGUUGUAGAAGGAGGAAAAU” the “apparent Kd” value [1] was 15.6 nM and the “apparent Kd” value [2] was 19.4 nM.

In the case of “AAUGGCGUCCAAGGAUAUCCUGACCGUUAACAUGAGGAUCACCCAUGUUGCCUAAAGGCGGCAUAGGAGAAGGUGGUACUCUGU”, the “apparent Kd” value [3] is reported as 73.3 nM and the “apparent Kd” value [4] is reported as 124 nM.

“GUCGGAAACGACAAAAGUAUGGAUCCAGAAGGCAUGAUACAUGAGGAUCACCCAUGUCUAAGACAUGAGGAUAUGGAUCCAUAC” was tested, and the “apparent Kd” value [3] was 13.7 nM and the “apparent Kd” value [4] was 4.77 nM.

For “UAUUAUAGCAGUGUAUUAAGAUCACAUGAGGAUCACCCAUGUAGAAGGUAUAAGCAAUAUGCUAAUAAGGAUAUACAACACUGC”, the “apparent Kd” value [1] was 8.13 nM and the “apparent Kd” value [2] was 27.5 nM.
